Published values from different studies.
Compare with care: the assays were run in different laboratories.
Matrix: plasma

Cc1cc2sc(N)nc2c2cccnc12
CL/F (female BALB/c mouse; intraperitoneal; 30 mg/kg; single dose): 11 mL/min/kg

O=C(C=Cc1ccccc1)Nc1cc(-c2ccnc(N3CCC(O)CC3)c2)ccn1
Tmax (female Sprague-Dawley rat; intravenous; 5 mg/kg): 4.98 min

CC1=NN(/C(=N/c2nnc(C)s2)Nc2ccc(C)c(C)c2)C(c2cc(F)c(F)c(F)c2)S1 (stereo not drawn)
clearance (male CD-1 mouse; intravenous; 1 mg/kg): 121 mL/min/kg

CCN1CCN(Cc2ccc(NC(=O)c3ccc(C)c(NC(=O)c4cncc(-c5cccs5)c4)c3)cc2C(F)(F)F)CC1
CL/F (mouse; intraperitoneal; 20 mg/kg; single dose): 151 mL/min/kg

Cc1cc([C@@H](C)Nc2ccccc2C(=O)O)c2nc(N3CCC(F)(F)CC3)c(C#N)c(=O)n2c1
clearance (male beagle dog; intravenous; 2 mg/kg): 64 mL/min/kg

N#C[C@@]12C[C@@H]1[C@@H](n1cnc3c(N[C@@H](C4CCC4)C4CC4)nc(I)nc31)[C@H](O)[C@@H]2O
Tmax (male Wistar rat; oral; 10 mg/kg): 120 min

O=C1CCC(N2Cc3cc(NC(=O)c4cccc(F)c4)ccc3C2=O)C(=O)N1 (stereo not drawn)
clearance (female CD-1 mouse; intravenous; 3 mg/kg): 24 mL/min/kg

Cc1c(C(=O)O)ccc2c3n(nc12)[C@@H]1[C@H](C3)N(CC2CC2)[C@@]2(C(=O)Nc3cc(Cl)ccc32)[C@H]1c1cccc(Cl)c1F
Cmax (male dog; oral; 2 mg/kg): 3.5 µM

O=C1CC[C@H](N2Cc3cc(N4CCN(CC5CCN(c6ccc([C@@H]7c8ccc(O)cc8CC[C@@H]7c7ccccc7)cc6)CC5)CC4)ccc3C2=O)C(=O)N1
Tmax (female Sprague-Dawley rat; oral; 20 mg/kg; fed): 320 min

CCNCCCn1c2c(c3cc(OC)c(OC)cc3c1=O)C(=O)c1cc3c(nc1-2)OCO3
clearance (male CD-1 mouse; intravenous; 1 mg/kg): 107 mL/min/kg

N[C@@H](CC(=O)O)Cn1nnc(-c2ccc(Oc3ncc(Cl)cc3F)cc2)n1
Cmax (male beagle dog; oral; 0.5 mg/kg): 5.7 ng/mL

COc1cc2c3c(n(CCCNCCO)c(=O)c2cc1OC)-c1nc2c(cc1C3=O)OCO2
clearance (male CD-1 mouse; intravenous; 1 mg/kg): 107 mL/min/kg

CC(=Nc1ccc(N=Cc2cnccn2)cc1)N(C)C
Tmax (male Sprague-Dawley rat; oral; 200 mg/kg): 4.98 min

CC(=O)CC(=O)C1CC(C)C(=O)C1=O (stereo not drawn)
Tmax (male Sprague-Dawley rat; oral; 100 mg/kg): 4.8 min

O=C1CCC(N2Cc3cc(Nc4noc5cc(F)ccc45)ccc3C2=O)C(=O)N1 (stereo not drawn)
clearance (female CD-1 mouse; intravenous; 3 mg/kg): 55 mL/min/kg
